From ChEMBL document CHEMBL1150387, “Development and experimental validation of a docking strategy for the generation of kinase-targeted libraries” (J Med Chem, 2008) come the findings set out here.

Assay [1] deals with Receptor-type tyrosine-protein kinase FLT3 (Homo sapiens) (UniProt P36888). The assay can be described thus: Inhibition of FLT3 at 10 uM by HTRF assay relative to control. In outline: (§1)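 HTRF kinase assay, one panel of kinases. Inhibitor stock 50 µM in 100% DMSO; tested at 10 µM. ATP and substrate at final levels near Km. Final buffer: 50 mM Hepes/NaOH pH 7.4, 40 µM Na3VO4, 0.005% Tween-20, 1 mM DTT, MnCl2 or MgCl2 at kinase-dependent levels. Started by adding ATP/substrate. Reaction run at room temperature, time varied by kinase. Detection mix in 50 mM Hepes pH 7.4, 0.1% BSA, 150 mM KF, incubated ≥1 h at room temperature. Activity expressed as % of uninhibited control; n=2.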
Receptor-type tyrosine-protein kinase FLT3 (Homo sapiens), sequence (P36888 whole entry): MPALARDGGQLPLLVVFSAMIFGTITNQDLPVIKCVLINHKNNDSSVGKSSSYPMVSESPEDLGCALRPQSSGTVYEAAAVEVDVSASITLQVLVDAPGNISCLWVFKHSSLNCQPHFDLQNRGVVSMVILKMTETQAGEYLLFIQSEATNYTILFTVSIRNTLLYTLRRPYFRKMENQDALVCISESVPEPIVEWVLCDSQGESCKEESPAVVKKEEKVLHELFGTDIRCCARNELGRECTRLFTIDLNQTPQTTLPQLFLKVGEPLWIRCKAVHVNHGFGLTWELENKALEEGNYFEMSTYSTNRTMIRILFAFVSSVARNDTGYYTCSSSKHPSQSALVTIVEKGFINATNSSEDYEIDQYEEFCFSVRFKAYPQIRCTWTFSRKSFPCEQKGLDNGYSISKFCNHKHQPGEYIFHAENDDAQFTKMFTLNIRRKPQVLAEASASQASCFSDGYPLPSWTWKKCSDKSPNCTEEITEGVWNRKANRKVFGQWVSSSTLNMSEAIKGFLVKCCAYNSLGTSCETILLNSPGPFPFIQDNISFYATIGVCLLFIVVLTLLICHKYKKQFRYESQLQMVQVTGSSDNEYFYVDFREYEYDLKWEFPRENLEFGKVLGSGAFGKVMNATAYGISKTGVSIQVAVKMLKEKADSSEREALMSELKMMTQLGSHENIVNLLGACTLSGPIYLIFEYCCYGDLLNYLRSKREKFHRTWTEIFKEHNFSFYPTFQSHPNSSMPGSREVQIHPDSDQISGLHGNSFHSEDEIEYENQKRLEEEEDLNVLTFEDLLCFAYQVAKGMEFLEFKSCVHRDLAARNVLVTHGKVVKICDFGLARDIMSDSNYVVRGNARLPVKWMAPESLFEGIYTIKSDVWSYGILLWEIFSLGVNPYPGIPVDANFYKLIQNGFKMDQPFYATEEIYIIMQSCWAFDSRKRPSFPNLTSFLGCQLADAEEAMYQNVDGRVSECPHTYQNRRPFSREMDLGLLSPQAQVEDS
For orientation: In TR-FRET formats the signal depends on donor and acceptor labels being close together.

Assay [2] deals with Mitogen-activated protein kinase 14 (Homo sapiens) (UniProt Q16539). Briefly: Inhibition of p38alpha at 10 uM by HTRF assay relative to control. A digest of the protocol:
as §1

Assay [3] deals with Mitogen-activated protein kinase 8 (Homo sapiens) (UniProt P45983). The assay can be described thus: Inhibition of JNK1 at 10 uM by HTRF assay relative to control. A digest of the protocol:
as §1

Assay [4] deals with Rho-associated protein kinase 2 (Homo sapiens) (UniProt O75116). The assay can be described thus: Inhibition of ROCK2 at 10 uM by HTRF assay relative to control. A digest of the protocol: as §1
Assay [5] addresses T1, Inhibitor of nuclear factor kappa-B kinase subunit beta (Homo sapiens) (UniProt O14920).
T1 sequence (whole entry): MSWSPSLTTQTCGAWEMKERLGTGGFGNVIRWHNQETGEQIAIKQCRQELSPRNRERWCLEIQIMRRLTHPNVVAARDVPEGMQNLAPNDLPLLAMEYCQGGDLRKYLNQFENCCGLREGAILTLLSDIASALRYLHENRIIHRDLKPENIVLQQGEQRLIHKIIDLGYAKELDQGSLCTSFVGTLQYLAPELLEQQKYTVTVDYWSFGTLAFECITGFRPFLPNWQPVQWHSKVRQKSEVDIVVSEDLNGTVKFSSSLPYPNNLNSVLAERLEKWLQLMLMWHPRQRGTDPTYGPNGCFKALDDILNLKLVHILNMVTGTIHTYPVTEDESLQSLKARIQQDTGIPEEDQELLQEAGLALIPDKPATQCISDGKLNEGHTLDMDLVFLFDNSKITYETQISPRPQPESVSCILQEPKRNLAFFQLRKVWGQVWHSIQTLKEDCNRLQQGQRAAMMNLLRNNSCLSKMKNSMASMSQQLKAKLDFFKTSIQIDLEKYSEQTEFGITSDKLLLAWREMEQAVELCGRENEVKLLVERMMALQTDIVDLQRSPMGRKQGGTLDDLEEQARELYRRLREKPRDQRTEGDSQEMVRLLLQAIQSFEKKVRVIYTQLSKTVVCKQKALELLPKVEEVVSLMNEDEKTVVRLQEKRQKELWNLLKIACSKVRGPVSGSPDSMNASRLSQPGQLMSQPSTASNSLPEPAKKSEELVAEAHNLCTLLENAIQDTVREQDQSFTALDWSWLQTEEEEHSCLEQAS
The assay can be described thus: Inhibition of IKK-beta at 10 uM by HTRF assay relative to control. A digest of the protocol: as §1

Assay [6] concerns the target Epidermal growth factor receptor (Homo sapiens) (UniProt P00533). Briefly: Inhibition of EGFR at 10 uM by HTRF assay relative to control. In outline: as §1
Assay [7] deals with Tyrosine-protein kinase Lyn (Homo sapiens) (UniProt P07948). The assay can be described thus: Inhibition of Lyn at 10 uM by HTRF assay relative to control. In outline: as §1
Tyrosine-protein kinase Lyn (Homo sapiens), sequence (P07948 2-512 limits assumed): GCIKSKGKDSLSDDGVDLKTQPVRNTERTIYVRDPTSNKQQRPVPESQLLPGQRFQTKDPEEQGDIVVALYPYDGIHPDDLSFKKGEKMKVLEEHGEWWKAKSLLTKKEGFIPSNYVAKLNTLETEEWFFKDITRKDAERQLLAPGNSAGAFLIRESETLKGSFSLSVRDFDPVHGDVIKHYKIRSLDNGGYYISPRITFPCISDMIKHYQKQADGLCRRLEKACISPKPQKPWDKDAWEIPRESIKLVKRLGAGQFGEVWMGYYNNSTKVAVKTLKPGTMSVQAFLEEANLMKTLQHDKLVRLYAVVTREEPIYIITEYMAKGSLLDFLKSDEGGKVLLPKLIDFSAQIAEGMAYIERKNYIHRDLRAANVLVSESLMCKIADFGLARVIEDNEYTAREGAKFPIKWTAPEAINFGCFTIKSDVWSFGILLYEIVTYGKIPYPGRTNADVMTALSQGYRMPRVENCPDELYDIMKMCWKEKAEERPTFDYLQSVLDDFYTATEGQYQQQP
In assay [8] the target is Serine/threonine-protein kinase Chk2 (Homo sapiens) (UniProt O96017). The assay can be described thus: Inhibition of CHK2 at 10 uM by HTRF assay relative to control. A digest of the protocol: as §1
Serine/threonine-protein kinase Chk2 (Homo sapiens), sequence (O96017 whole entry): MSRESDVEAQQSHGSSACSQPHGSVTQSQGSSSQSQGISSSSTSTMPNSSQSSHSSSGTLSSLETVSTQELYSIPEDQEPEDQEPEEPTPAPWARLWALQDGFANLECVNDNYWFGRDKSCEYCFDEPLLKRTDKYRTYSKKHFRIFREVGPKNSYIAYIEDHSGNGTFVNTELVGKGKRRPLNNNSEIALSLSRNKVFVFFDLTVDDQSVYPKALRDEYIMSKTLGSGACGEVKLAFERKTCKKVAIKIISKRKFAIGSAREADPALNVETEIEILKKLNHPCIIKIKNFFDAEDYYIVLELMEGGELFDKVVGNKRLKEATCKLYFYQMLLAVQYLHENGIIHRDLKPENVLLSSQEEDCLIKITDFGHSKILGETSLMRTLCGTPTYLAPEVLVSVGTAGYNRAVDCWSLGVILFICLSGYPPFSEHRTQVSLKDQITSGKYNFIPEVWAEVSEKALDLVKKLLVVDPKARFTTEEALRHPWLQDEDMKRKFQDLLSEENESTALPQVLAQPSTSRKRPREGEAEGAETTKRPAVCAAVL
For assay [9], the target named is Tyrosine-protein kinase Lck (Homo sapiens) (UniProt P06239). Briefly: Inhibition of Lck at 10 uM by HTRF assay relative to control. In outline:
as §1

The target of assay [10] is T2, Tyrosine-protein kinase JAK3 (Homo sapiens) (UniProt P52333).
T2 sequence (whole entry): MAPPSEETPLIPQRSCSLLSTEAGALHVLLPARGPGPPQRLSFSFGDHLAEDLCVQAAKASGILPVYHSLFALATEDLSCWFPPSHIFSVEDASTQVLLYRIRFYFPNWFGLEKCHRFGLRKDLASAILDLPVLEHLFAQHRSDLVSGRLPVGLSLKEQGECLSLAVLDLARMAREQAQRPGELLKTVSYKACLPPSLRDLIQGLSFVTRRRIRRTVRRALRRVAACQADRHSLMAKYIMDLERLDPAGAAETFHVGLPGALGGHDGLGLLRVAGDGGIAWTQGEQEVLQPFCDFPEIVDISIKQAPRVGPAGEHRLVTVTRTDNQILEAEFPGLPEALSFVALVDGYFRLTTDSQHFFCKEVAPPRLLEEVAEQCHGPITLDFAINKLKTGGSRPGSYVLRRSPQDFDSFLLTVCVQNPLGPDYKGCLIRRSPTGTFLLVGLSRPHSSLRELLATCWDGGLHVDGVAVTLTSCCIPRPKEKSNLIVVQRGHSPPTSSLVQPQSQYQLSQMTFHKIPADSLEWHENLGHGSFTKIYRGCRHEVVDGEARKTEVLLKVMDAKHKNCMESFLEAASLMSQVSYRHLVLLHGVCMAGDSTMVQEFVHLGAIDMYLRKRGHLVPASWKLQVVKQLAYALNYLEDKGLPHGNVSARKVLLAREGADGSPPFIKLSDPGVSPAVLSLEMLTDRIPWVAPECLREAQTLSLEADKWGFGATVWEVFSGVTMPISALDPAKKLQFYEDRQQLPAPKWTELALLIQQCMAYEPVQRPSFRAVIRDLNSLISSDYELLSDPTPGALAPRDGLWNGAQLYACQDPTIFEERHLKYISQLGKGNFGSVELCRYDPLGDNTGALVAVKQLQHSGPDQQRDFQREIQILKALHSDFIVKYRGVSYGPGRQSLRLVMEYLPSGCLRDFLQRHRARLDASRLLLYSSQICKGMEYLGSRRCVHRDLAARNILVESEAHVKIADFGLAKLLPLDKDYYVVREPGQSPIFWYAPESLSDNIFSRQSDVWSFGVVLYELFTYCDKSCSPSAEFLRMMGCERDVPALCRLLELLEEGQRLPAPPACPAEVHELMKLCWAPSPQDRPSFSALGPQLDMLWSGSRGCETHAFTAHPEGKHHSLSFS
Briefly: Inhibition of JAK3 at 10 uM by HTRF assay relative to control. In outline: as §1

In general, inhibition refers to the share of the control response that was lost under treatment. Higher therefore signals strong suppression.

Mitogen-activated protein kinase 14 (Homo sapiens), sequence (Q16539 whole entry): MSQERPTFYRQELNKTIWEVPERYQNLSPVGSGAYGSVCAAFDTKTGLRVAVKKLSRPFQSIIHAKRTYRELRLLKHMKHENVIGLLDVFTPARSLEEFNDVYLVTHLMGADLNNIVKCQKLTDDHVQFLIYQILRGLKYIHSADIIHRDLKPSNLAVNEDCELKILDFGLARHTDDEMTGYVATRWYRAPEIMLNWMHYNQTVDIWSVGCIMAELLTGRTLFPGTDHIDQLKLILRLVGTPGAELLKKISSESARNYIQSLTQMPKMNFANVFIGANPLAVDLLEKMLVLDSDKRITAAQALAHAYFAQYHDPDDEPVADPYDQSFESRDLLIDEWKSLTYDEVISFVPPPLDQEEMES
Tyrosine-protein kinase Lck (Homo sapiens), sequence (P06239 2-509 limits assumed): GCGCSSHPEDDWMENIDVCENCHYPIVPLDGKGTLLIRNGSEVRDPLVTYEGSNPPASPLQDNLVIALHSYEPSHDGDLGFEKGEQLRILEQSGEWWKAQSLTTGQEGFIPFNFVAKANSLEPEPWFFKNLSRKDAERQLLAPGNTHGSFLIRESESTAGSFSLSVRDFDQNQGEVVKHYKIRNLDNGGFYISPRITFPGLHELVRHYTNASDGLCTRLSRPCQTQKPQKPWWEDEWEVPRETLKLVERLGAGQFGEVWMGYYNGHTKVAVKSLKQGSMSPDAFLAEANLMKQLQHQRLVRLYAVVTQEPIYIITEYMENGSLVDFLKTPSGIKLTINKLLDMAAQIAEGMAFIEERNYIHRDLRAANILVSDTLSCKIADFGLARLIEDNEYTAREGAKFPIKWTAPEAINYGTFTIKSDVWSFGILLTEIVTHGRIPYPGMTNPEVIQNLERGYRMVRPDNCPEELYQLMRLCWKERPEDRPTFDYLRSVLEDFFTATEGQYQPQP
Mitogen-activated protein kinase 8 (Homo sapiens), sequence (P45983 whole entry): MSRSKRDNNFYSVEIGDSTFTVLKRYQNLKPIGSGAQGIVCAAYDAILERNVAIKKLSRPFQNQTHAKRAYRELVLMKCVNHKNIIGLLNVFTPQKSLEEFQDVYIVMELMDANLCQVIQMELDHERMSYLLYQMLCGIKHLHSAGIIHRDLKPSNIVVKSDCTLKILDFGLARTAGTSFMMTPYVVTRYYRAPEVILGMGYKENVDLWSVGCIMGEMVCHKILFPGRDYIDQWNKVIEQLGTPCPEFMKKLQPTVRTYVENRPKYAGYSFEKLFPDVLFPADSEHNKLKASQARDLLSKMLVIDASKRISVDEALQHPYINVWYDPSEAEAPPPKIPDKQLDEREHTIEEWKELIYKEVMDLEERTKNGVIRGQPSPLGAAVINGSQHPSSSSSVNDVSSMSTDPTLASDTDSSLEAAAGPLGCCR
Epidermal growth factor receptor (Homo sapiens), sequence (P00533 whole entry): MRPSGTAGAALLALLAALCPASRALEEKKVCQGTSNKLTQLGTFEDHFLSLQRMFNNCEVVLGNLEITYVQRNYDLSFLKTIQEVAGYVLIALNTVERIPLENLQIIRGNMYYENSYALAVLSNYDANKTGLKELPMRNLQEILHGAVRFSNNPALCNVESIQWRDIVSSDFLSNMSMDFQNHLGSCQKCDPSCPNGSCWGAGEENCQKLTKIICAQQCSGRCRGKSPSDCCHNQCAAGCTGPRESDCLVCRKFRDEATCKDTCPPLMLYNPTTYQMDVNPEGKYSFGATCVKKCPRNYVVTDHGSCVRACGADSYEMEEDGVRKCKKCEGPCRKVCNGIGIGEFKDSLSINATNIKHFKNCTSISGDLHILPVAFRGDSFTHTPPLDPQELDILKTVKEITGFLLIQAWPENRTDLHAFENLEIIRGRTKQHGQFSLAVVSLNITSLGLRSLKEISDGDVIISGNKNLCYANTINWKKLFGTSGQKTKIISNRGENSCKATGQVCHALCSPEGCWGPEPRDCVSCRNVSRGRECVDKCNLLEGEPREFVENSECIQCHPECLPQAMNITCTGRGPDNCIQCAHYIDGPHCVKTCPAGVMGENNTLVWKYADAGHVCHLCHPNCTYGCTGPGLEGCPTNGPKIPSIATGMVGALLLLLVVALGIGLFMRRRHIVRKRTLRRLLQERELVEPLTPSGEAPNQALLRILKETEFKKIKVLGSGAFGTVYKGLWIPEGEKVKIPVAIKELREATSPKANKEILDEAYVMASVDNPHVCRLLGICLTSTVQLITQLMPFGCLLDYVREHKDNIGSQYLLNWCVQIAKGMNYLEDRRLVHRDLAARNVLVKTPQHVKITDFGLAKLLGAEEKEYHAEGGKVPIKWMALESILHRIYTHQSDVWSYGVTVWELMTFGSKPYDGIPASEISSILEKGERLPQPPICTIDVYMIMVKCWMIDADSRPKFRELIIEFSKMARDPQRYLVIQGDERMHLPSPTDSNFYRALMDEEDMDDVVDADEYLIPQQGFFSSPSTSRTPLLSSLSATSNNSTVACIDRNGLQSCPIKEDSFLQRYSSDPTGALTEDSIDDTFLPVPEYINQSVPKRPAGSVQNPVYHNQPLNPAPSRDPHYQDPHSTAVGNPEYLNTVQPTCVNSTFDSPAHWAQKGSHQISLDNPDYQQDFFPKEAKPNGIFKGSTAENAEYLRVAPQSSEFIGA

As to `CN(C)CC(C)(C)CNC(=O)C1CCN(c2cc(N3CCOCC3)nc(N)n2)CC1`, the inhibition is 0% in assay [1]; 0% in assay [2]; 0% in assay [3]; 0% in assay [4]; 6% in assay [5]; 0% in assay [6]. Also, the inhibition in assay [7] came out at 7%; in assay [8], 2%; in [9], 0%; in assay [10] it was 0%.
With `O=C(NC[C@@H]1CCCO1)c1cccc(Nc2nccc(Nc3ccc4ncsc4c3)n2)c1`, the inhibition in assay [1] came to 99%; in [2] it was 12%; in assay [3], 94%; in assay [4] it was 19%; in [5], 45%; in [6] it was 43%. Further, the inhibition in assay [7] came to 90%; in assay [8], 13%; in assay [9], 84%; in assay [10], 84%.
Turning to `Cc1cccc(Nc2nccc3c2CN(C(=O)c2cc(C)n(C)c2C)CC3)c1`, the inhibition in assay [1] worked out at 0%; in assay [2] it was 0%; in [3] it was 0%; in [4], 0%; in assay [5], 0%; in [6], 82%. For the same molecule, the inhibition stood at 6% in assay [7], 0% in assay [8], 0% in [9] and 0% in assay [10].
Consider `CN(CCc1ccccn1)C(=O)c1cccc(Nc2nccc(Nc3ccc4ncsc4c3)n2)c1`, for which the inhibition in assay [1] turned out to be 98%; in assay [2] it was 19%; in assay [3] it was 70%; in assay [4], 7%; in assay [5], 36%; in assay [6], 23%. Moreover, the inhibition in [7] was 48%; in assay [8], 7%; in assay [9], 37%; in assay [10], 28%.
On to `Cc1cccc(N(C)c2cc(N3CCN(C(=O)Cc4c[nH]c5ccccc45)CC3)ncn2)c1`, for which the inhibition in assay [1] turned out to be 0%; in assay [2], 6%; in assay [3], 9%; in assay [4], 0%; in assay [5] it was 3%; in assay [6], 0%. Besides, the inhibition turned out to be 6% in [7], 0% in assay [8], 0% in assay [9] and 0% in [10].
Consider `Nc1nc(N2CCOCC2)cc(N2CCC(C(=O)NCc3cccs3)CC2)n1`, for which the inhibition came to 0% in [1]; 8% in [2]; 0% in assay [3]; 1% in [4]; 5% in [5]; 0% in [6]. For the same molecule, the inhibition in assay [7] stood at 7%; in assay [8], 0%; in [9], 0%; in assay [10], 0%.
As to `Cc1cccc(Nc2cc(Nc3cccc(C(=O)N(CC(C)O)CC(C)O)c3)ncn2)c1` (stereo not given), the inhibition came out at 27% in assay [1]; 11% in assay [2]; 7% in [3]; 2% in [4]; 7% in [5]; 100% in assay [6]. Further, the inhibition is 49% in [7], 1% in assay [8], 26% in assay [9] and 7% in assay [10].
As for `Nc1nc(Nc2ccccc2)cc(N2CCC(C(=O)NCCc3ccccn3)CC2)n1`, the inhibition in assay [1] was 0%; in assay [2] it was 12%; in [3], 0%; in assay [4] it was 0%; in assay [5], 1%; in assay [6], 0%. Moreover, the inhibition in [7] came to 1%; in [8], 0%; in [9] it was 0%; in assay [10], 0%.
`Cc1cccc(N(C)c2cc(Nc3cccc(C(=O)NCCCn4ccnc4)c3)ncn2)c1`: the inhibition in assay [1] turned out to be 15%; in assay [2] it was 20%; in assay [3], 24%; in assay [4], 0%; in [5], 0%; in [6], 100%. The inhibition in assay [7] was determined as 27%; in [8], 0%; in assay [9], 24%; in [10] it was 3%.
With `CN(C)CC(C)(C)CNC(=O)c1cccc(Nc2nccc(Nc3ccc4ncsc4c3)n2)c1`, the inhibition was 99% in assay [1]; 23% in [2]; 97% in assay [3]; 29% in assay [4]; 52% in assay [5]; 16% in assay [6]. Moreover, the inhibition in [7] worked out at 75%; in [8], 27%; in assay [9] it was 100%; in assay [10], 91%.
With `Cc1cccc(Oc2ccnc(N3CCC[C@H]3C(=O)NCc3cccnc3)n2)c1`, the inhibition in assay [1] worked out at 0%; in assay [2] it was 0%; in [3], 6%; in [4], 0%; in [5], 0%; in [6] it was 0%. For the same molecule, the inhibition in assay [7] stood at 6%; in assay [8], 4%; in assay [9] it was 0%; in assay [10] it was 0%.
`O=C(NCc1ccncc1)c1cccc(Nc2cc(Nc3cccc(Br)c3)ncn2)c1`: the inhibition in assay [1] came to 35%; in assay [2] it was 37%; in assay [3], 28%; in assay [4], 13%; in [5] it was 4%; in [6], 100%. Besides, the inhibition in [7] turned out to be 29%; in assay [8], 0%; in assay [9], 32%; in [10], 0%.
Take `Cc1cccc(N(C)c2cc(Nc3cccc(C(=O)NCc4ccncc4)c3)ncn2)c1`: the inhibition in assay [1] was 13%; in [2], 8%; in assay [3], 19%; in assay [4], 0%; in [5], 0%; in assay [6] it was 100%. The inhibition in assay [7] was 19%; in assay [8], 5%; in assay [9], 9%; in [10], 0%.
For `Nc1nc(Nc2ccc3ncsc3c2)cc(N2CCC[C@H]2C(=O)NCCc2cccc(I)c2)n1`, the inhibition turned out to be 11% in assay [1]; 10% in assay [2]; 0% in assay [3]; 1% in assay [4]; 4% in assay [5]; 0% in assay [6]. Besides, the inhibition in [7] was determined as 13%; in assay [8], 1%; in [9] it was 0%; in [10] it was 16%.
As to `Cc1cccc(Nc2nccc(Nc3cccc(C(=O)N(C)CCc4ccccn4)c3)n2)c1`, the inhibition in [1] amounted to 86%; in assay [2] it was 3%; in assay [3] it was 49%; in assay [4], 5%; in [5] it was 9%; in assay [6], 8%. Further, the inhibition is 47% in assay [7], 0% in [8], 45% in [9] and 50% in [10].
